This assay has as its target T1, Polyunsaturated fatty acid lipoxygenase ALOX15 (Homo sapiens) (UniProt P16050).
T1 sequence (whole entry): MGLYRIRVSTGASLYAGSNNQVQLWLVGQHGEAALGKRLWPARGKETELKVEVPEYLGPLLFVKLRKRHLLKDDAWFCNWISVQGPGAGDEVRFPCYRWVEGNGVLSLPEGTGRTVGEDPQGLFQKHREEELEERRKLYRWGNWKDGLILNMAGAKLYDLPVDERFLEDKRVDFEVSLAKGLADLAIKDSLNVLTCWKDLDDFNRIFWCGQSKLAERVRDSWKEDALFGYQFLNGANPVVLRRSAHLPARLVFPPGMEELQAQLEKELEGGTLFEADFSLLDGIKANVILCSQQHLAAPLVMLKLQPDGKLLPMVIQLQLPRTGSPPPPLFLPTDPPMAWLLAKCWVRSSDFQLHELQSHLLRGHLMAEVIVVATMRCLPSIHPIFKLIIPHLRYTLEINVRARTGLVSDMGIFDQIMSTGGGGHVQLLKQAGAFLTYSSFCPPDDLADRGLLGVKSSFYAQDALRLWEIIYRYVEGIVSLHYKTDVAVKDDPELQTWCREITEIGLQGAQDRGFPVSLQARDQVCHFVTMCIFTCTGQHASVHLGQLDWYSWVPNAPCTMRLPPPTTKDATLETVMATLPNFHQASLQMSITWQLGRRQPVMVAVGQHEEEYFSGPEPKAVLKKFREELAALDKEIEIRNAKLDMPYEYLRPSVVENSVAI
Put plainly: Inhibition of recombinant human 15-LOX-1 expressed in Escherichia coli BL21(DE3) assessed as residual activity at 50 uM using linoleic acid as substrate preincubated for 10 mins followed by substrate addition. An outline of the steps:
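h-15-LOX-1 (1:100 enzyme stock, 1:400 final) preincubated 10 min at room temperature with inhibitor in 25 mM HEPES pH 7.4, then linoleic acid added to 25 µM final (inhibitor 50 µM final). 13(S)-HpODE formation read as A234 over time, rate taken from linear part within first 16 min; no-inhibitor = 100%, no-enzyme = 0%. Triplicate.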

In the case of `Cc1cc(C)cc(-c2c(C(=O)c3ccc(Br)cc3)[nH]c(N)c2C(=O)NCc2ccc(Cl)cc2)c1`, the Activity was determined as 98.5%. On to `CC(C)(C)C(=O)c1c(N)[nH]c(C(=O)c2ccccc2)c1-c1c(F)cccc1F`, for which the Activity was 91.9%. The value for `COCCNC(=O)c1c(N)[nH]c(C(=O)c2ccc(Br)cc2)c1-c1cccc2ccc(OC)cc12` was 75.6%; that for `NC(=O)c1c(N)[nH]c(C(=O)c2ccccc2)c1-c1ccc2c(c1)OCO2` was 92.3%. For the compound `COc1ccc(C(=O)c2[nH]c(N)c(C(=O)c3c[nH]c4ccccc34)c2-c2ccc(F)c(OC)c2)cc1`, the Activity was determined as 75.8%. `Nc1[nH]c(C(=O)c2ccc(Br)cc2)c(-c2ccc(Br)cc2)c1C(=O)NCc1ccc(-c2ccccc2)cc1`: the Activity amounted to 91.2%. `Nc1[nH]c(C(=O)c2ccccc2)c(-c2ccccc2C(F)(F)F)c1C(=O)NCc1ccc(F)cc1`: the Activity was determined as 92.2%. `COc1ccc(CCNC(=O)c2c(N)[nH]c(C(=O)c3ccccc3)c2-c2ccc(N(C)C)cc2)cc1`: the Activity turned out to be 66.4%. The value for `Nc1[nH]c(C(=O)c2ccccc2)c(-c2ccccc2C(F)(F)F)c1C(=O)c1c[nH]c2ccccc12` was 94.1%. As for `Nc1[nH]c(C(=O)c2ccccc2)c(-c2ccc(Cl)cc2)c1C(=O)O`, the Activity turned out to be 87.9%. In the case of `Nc1[nH]c(C(=O)c2ccc(Br)cc2)c(-c2ccc(Br)cc2)c1C(=O)N1CCOCC1`, the Activity is 87%.

Regarding `COc1ccccc1CCNC(=O)c1c(N)[nH]c(C(=O)c2ccccc2)c1-c1ccc(Br)cc1`, the Activity came out at 64.5%. For `Nc1[nH]c(C(=O)c2ccccc2)c(-c2cccc(C(F)(F)F)c2)c1C(=O)c1c[nH]c2ccccc12`, the Activity amounted to 114%.

With `COc1ccc(-c2c(C(=O)c3ccccc3)[nH]c(N)c2C(=O)c2ccc(Br)cc2)cc1OC`, the Activity turned out to be 94.7%. As to `Cc1ccc(-c2c(C(=O)c3ccccc3)[nH]c(N)c2C(=O)NCCc2c[nH]c3ccccc23)cc1`, the Activity amounted to 33.3%.

Take `COC(=O)c1c(N)[nH]c(C(=O)c2ccccc2)c1-c1ccc(Br)cc1`: the Activity was 94%. Consider `COc1ccc(C(=O)c2[nH]c(N)c(C(=O)NCCc3ccc(Cl)cc3Cl)c2-c2ccccc2Br)cc1`, for which the Activity stood at 86.4%.

Consider `COC(=O)c1c(N)[nH]c(C(=O)c2ccccc2)c1-c1ccc(Cl)cc1`, for which the Activity came out at 96%.

For `Nc1[nH]c(C(=O)c2ccccc2)c(-c2ccc(Cl)cc2)c1C(=O)NCCC1=CCCCC1`, the Activity was determined as 94.9%.

As to `Nc1[nH]c(C(=O)c2ccccc2)c(-c2cccc3ccccc23)c1C(=O)NCc1ccc(Cl)cc1Cl`, the Activity was determined as 115%. For the compound `Nc1[nH]c(C(=O)c2ccccc2)c(-c2ccccc2Br)c1C(=O)NCCc1ccc(Cl)cc1Cl`, the Activity came out at 93.8%. As to `Nc1[nH]c(C(=O)c2ccccc2)c(-c2ccccn2)c1C(=O)c1c[nH]c2ccc(Br)cc12`, the Activity came to 55.3%. For `NC(=O)c1c(N)[nH]c(C(=O)c2ccccc2)c1-c1cccnc1`, the Activity turned out to be 99.1%. As for `Nc1[nH]c(C(=O)c2ccccc2)c(-c2ccccc2Br)c1C(=O)NCc1ccc(-c2ccccc2)cc1`, the Activity was determined as 91.3%. Regarding `COc1cc(-c2c(C(=O)c3ccccc3)[nH]c(N)c2C(N)=O)ccc1O`, the Activity stood at 98.8%.

In the case of `Nc1[nH]c(C(=O)c2ccccc2)c(-c2ccccc2[N+](=O)[O-])c1C(=O)NCCc1c[nH]c2ccccc12`, the Activity was 98.1%.

Consider `Nc1[nH]c(C(=O)c2ccc(Br)cc2)c(-c2ccc(Br)cc2)c1C(=O)NC1CCCCC1`, for which the Activity was found to be 83.4%. On to `Nc1[nH]c(C(=O)c2ccccc2)c(-c2ccc(Cl)cc2)c1C(=O)NCc1ccco1`, for which the Activity is 88.8%.

Consider `Nc1[nH]c(C(=O)c2ccccc2)c(-c2ccc(Cl)cc2Br)c1C(=O)c1cccs1`, for which the Activity was 91.2%. As to `Nc1[nH]c(C(=O)c2ccccc2)c(-c2ccccc2Br)c1C(=O)NC1CCCCC1`, the Activity came out at 86.7%. Consider `Nc1[nH]c(C(=O)c2ccccc2)c(-c2ccc(Cl)cc2Cl)c1C(=O)c1ccc(Br)cc1`, for which the Activity came out at 88.3%. In the case of `NC(=O)c1c(N)[nH]c(C(=O)c2ccccc2)c1-c1ccc(Br)cc1`, the Activity stood at 99.3%. The value for `CN(C)CCCNC(=O)c1c(N)[nH]c(C(=O)c2ccc(Br)cc2)c1-c1ccc(Br)cc1` was 114%; that for `COc1ccc(C(=O)c2[nH]c(N)c(C(=O)c3ccccc3)c2-c2ccc(OC)c(OC)c2)cc1` was 95.7%; that for `NC(=O)c1c(N)[nH]c(C(=O)c2ccccc2)c1-c1ccccc1C(F)(F)F` was 93.6%. Regarding `Nc1[nH]c(C(=O)c2ccccc2)c(-c2ccccc2Cl)c1C(=O)c1ccccc1`, the Activity was determined as 70.9%. With `Nc1[nH]c(C(=O)c2ccc(Br)cc2)c(-c2ccc(Cl)cc2Cl)c1C(=O)NCCc1c[nH]c2ccccc12`, the Activity is 69.3%. Consider `CCCCCCCCCCCCCCNC(=O)c1c(N)[nH]c(C(=O)c2ccc(Br)cc2)c1-c1ccc(Br)cc1`, for which the Activity amounted to 99.2%. Consider `CCCCCCNC(=O)c1c(N)[nH]c(C(=O)c2ccccc2)c1-c1ccc(O)cc1`, for which the Activity was 90.8%. As for `Nc1[nH]c(C(=O)c2ccccc2)c(-c2ccc(O)cc2)c1C(=O)NCCc1c[nH]c2ccccc12`, the Activity stood at 53.3%.

In the case of `Nc1[nH]c(C(=O)c2ccccc2)c(-c2ccc(Cl)cc2)c1C(=O)N1CCCC1`, the Activity was found to be 123%. Under `COc1ccc(-c2c(C(=O)c3ccccc3)[nH]c(N)c2C(=O)NCCc2c[nH]c3ccccc23)cc1` stands 35.3%; under `Nc1[nH]c(C(=O)c2ccc(Br)cc2)c(-c2ccc(Br)cc2)c1C(=O)NCc1ccc(F)cc1`, 102%. Under `Nc1[nH]c(C(=O)c2ccc(Br)cc2)c(-c2ccncc2)c1C(=O)NCCc1c[nH]c2ccccc12` stands 86.1%. As for `Nc1[nH]c(C(=O)c2ccc(Br)cc2)c(-c2ccc(Cl)cc2)c1C(=O)NCCc1c[nH]c2ccccc12`, the Activity came out at 19.3%.

Regarding `Nc1[nH]c(C(=O)c2ccc(Br)cc2)c(-c2cccc3ccccc23)c1C(=O)NCCc1c[nH]c2ccccc12`, the Activity turned out to be 46.7%. Under `Nc1[nH]c2cc(Cl)ccc2c1C(=O)NCCc1ccc(Cl)cc1` stands 80.2%; under `Nc1[nH]c(C(=O)c2ccccc2)c(-c2ccc(Cl)cc2)c1C(=O)c1c[nH]c2ccc(Br)cc12`, 50.9%; under `COc1cc(-c2c(C(=O)c3ccccc3)[nH]c(N)c2C(=O)NCCc2c[nH]c3ccccc23)ccc1F`, 37.1%. As to `Nc1[nH]c(C(=O)c2ccccc2)c(-c2ccncc2)c1C(=O)NCc1ccc(Cl)cc1`, the Activity is 86.6%.

As to `Nc1[nH]c(C(=O)c2ccc(Br)cc2)c(-c2ccncc2)c1C(=O)c1ccccc1`, the Activity came out at 109%.

Consider `Nc1[nH]c2cc(C(F)(F)F)ccc2c1C(=O)NCc1ccc(F)cc1`, for which the Activity came to 102%. As for `COc1ccc(C(=O)c2[nH]c(N)c(C(N)=O)c2-c2ccc(OC)c(OC)c2)cc1`, the Activity was 58%.

For the compound `COc1ccc2cccc(-c3c(C(=O)c4ccc(Br)cc4)[nH]c(N)c3C(=O)NCc3ccc(F)c(F)c3)c2c1`, the Activity is 86.3%.

For `COc1ccc(C(=O)c2[nH]c(N)c(C(=O)NCCc3c[nH]c4ccccc34)c2-c2ccc(Cl)c(Cl)c2)cc1`, the Activity worked out at 41.9%. Under `Nc1[nH]c(C(=O)c2ccccc2)c(-c2ccncc2)c1C(=O)NCc1cccc2ccccc12` stands 95.1%; under `NC(=O)c1c(N)[nH]c(C(=O)c2ccccc2)c1-c1ccccc1Br`, 87.4%. The value for `Nc1[nH]c(C(=O)c2ccccc2)c(-c2ccc3ccccc3c2)c1C(=O)NCc1cccc2ccccc12` was 98.6%; that for `Nc1[nH]c(C(=O)c2ccccc2)c(-c2cccnc2)c1C(=O)NC1CCCCC1` was 77.5%. As for `Cc1ccc(S(=O)(=O)n2c(-c3ccccc3)cc(C(=O)NC3CC3)c2N)cc1`, the Activity was found to be 92.2%. Under `Nc1[nH]c(C(=O)c2ccccc2)c(-c2ccc(Cl)cc2Cl)c1C(=O)NCCC1=CCCCC1` stands 76.5%. Consider `NC(=O)c1c(N)[nH]c(C(=O)c2ccccc2)c1-c1ccncc1`, for which the Activity worked out at 98.9%. Regarding `Nc1[nH]c(C(=O)c2ccc(Cl)cc2)c(-c2ccc(Br)cc2)c1C(=O)NCCc1c[nH]c2ccccc12`, the Activity turned out to be 53.3%. The value for `CC(C)(C)C(=O)c1c(N)[nH]c(C(=O)c2ccccc2)c1-c1ccccc1Br` was 82.9%; that for `Nc1[nH]c(C(=O)c2ccccc2)c(-c2ccccc2C(F)(F)F)c1C(=O)c1cccs1` was 86.4%; that for `COc1ccc2cccc(-c3c(C(=O)c4ccc(Br)cc4)[nH]c(N)c3C(=O)NC3CCCCC3)c2c1` was 34%. On to `COc1ccc(-c2c(C(=O)c3ccccc3)[nH]c(N)c2C(=O)NC2CC2)cc1OC`, for which the Activity is 90.2%. For `CC(NC(=O)c1c(N)[nH]c(C(=O)c2ccccc2)c1-c1ccccc1Br)c1cccc2ccccc12` (centres undefined), the Activity is 71.3%.

On to `Nc1[nH]c(C(=O)c2ccccc2)c(-c2ccc3ccccc3c2)c1C(=O)NCc1ccc(-c2ccccc2)cc1`, for which the Activity turned out to be 122%.
